Experimental data from publication PMC5159310 (Bioorganic & medicinal chemistry letters, 2016).
Positions of bridges follow the written chain, without caps; N, C: chain ends. Non-standard residues stand in square brackets, D forms with d. Residues, ends and D or L forms follow the SMILES beside them. Nle = CCCC[C@H](N)C(=O)O

Key:
Metabolic stability = format: in vitro ADME; conditions: rat, plasma
[1] = biological target: bradykinin receptors (BRs); assay: Radioligand competition assay using [3H]BK in rat brain membranes; format: binding; conditions: for BR, [3H]BK IC50 / BR, [3H]BK Log[IC50] / IC50: rat brain membranes, pH 6.8, [3H]BK; for BR, [3H]BK Log[IC50]: logarithmic value (negative); for IC50: read-out: BR, [3H]BK IC50
In short: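 Competitive binding against [3H]BK in rat brain membranes at pH 6.8. Non-specific binding was defined with 10 μM kallidin. Data came from at least two independent experiments run in duplicate. IC50 was derived by nonlinear least-squares regression and also reported as a logarithmic value.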

half-life (Metabolic stability)	Molecule	BR, [3H]BK IC50 [1]	BR, [3H]BK Log[IC50] [1]	IC50 [1]	other results
> 5 h	CC[C@H](C)[C@@H]1NC(=O)[C@H](CCCNC(=N)N)NC(=O)[C@H](CC(C)C)NC(=O)[C@H](Cc2ccccc2)NC(=O)CC[C@@H](C(=O)N[C@@H](CCCCN)C(=O)O)NC(=O)[C@H](CCCNC(=N)N)NC1=O [ligand 5, c^N,6[Phe-Leu-Arg-Ile-Arg-Glu]-Lys-OH] (FLRIREK-OH; lactam N-6 (inferred))	–	–	–	–
< 1 h	CCCC[C@H](NC(=O)[C@H](CCCCN)NC(=O)[C@@H]1CCCN1C(=O)[C@H](CCCCN)NC(=O)[C@@H](N)CCCC)C(=O)N[C@@H](CCCCN)C(=O)O [ligand 1, H-Nle-Lys-Pro-Lys-Nle-Lys-OH] (H-[Nle]KPK[Nle]K-OH)	–	–	–	–
–	H-c^1,5(-cisCH=CH-)[Ala-Lys-Pro-Lys-Ala]-Lys-OH (AKPKA; not fully specified; cis-CH=CH- dicarba bridge 1,5; C-terminal Lys; printed: Ala-Lys-Pro-Lys-Ala) [ligand 2]	no competition	–	–	–
–	c^N,6[Lys-Leu-Arg-Ile-Arg-Glu]-Lys-OH (KLRIREK-OH; lactam N-6; SMILES CC[C@H](C)[C@@H]1NC(=O)[C@H](CCCNC(=N)N)NC(=O)[C@H](CC(C)C)NC(=O)[C@H](CCCCN)NC(=O)CC[C@@H](C(=O)N[C@@H](CCCCN)C(=O)O)NC(=O)[C@H](CCCNC(=N)N)NC1=O) [ligand 6]	–	−6.52+0.15	302 nM	–
–	c^N,5[Leu-Arg-Ile-Arg-Glu]-Lys-OH (LRIREK-OH; lactam N-5; SMILES CC[C@H](C)[C@@H]1NC(=O)[C@H](CCCNC(=N)N)NC(=O)[C@H](CC(C)C)NC(=O)CC[C@@H](C(=O)N[C@@H](CCCCN)C(=O)O)NC(=O)[C@H](CCCNC(=N)N)NC1=O) [ligand 7]	–	−5.82+0.09	1510 nM	reduction of affinity at the BRs (fold) ([1]; compared with linear ligand 4): 22 fold
–	H-c^1,5(-CH2CH2-)[Ala-Lys-Pro-Lys-Ala]-Lys-OH (AKPKA; not fully specified; -CH2CH2- dicarba bridge 1,5; C-terminal Lys; printed: Ala-Lys-Pro-Lys-Ala) [ligand 3]	no competition	–	–	–
